Experimental data as given in ChEMBL document CHEMBL1125428, “Development of 2,3-dihydro-6-(3-phenoxypropyl)-2-(2-phenylethyl)-5-benzofuranol (L-670,630) as a potent and orally active inhibitor of 5-lipoxygenase” (J Med Chem, 1992).

What was measured:
[1] = molecular target: Arachidonate 5-lipoxygenase (Homo sapiens); test: Inhibitory activity of LTB4 production in human PMN
[2] = species on record: Canis familiaris; test: Effect on methemoglobin formation in canine venous blood containing heparin; type: functional, Canis lupus familiaris
[3] = molecular target: T1, Polyunsaturated fatty acid 5-lipoxygenase (Rattus norvegicus, UniProt P12527); test: Tested for its inhibitory activity against arachidonic acid in rat 5-lipoxygenase.
T1 sequence (P12527 whole entry): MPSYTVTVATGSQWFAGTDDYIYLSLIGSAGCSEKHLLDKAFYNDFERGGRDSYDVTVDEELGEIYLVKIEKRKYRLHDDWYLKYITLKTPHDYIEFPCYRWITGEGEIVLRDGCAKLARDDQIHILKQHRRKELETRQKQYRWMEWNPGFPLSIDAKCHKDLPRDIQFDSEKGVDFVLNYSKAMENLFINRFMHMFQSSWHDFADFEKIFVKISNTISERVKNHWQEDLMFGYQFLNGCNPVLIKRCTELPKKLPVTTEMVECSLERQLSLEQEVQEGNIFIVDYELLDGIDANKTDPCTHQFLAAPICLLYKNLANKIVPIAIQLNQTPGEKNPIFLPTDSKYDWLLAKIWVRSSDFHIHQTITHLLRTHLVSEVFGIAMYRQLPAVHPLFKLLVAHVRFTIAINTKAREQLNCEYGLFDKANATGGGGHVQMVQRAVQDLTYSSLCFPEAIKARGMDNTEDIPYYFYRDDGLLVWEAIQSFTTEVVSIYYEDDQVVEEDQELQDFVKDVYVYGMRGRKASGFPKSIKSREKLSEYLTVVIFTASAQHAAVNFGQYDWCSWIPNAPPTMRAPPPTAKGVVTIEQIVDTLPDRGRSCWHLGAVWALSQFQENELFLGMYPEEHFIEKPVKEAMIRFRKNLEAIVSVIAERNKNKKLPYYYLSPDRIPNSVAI
Summary of the method: (§1)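 10000g supernatant from rat PMN leukocytes incubated 10 min with [14C]arachidonic acid. 5-Lipoxygenase activity taken as percentage conversion to 5-HETE plus 5,12-diHETEs.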

[4] = tested on: Rattus norvegicus; test: Effective dose against antigen induced dyspnea in hyperactive inbred rat at a dose of 0.5 mg/kg; type: functional
Summary of the method: (§2)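 Inbred hyperreactive rats, six per group, dosed po 2 h before aerosol ovalbumin challenge, with drug suspension or vehicle (0.4% Methocel/0.5% Tween 80, 10 mL/kg). Methysergide 3 mg/kg iv given 5 min before antigen. Dyspnea duration recorded by pneumotachograph. % inhibition of duration is relative to vehicle controls. Student's t test used; ED50 from linear regression.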

[5] = Measure of AUCpo/AUCiv x 100% of the parent compound before (free) and after (total) beta-glucuronidase treatment; total 27%; type: ADME, organism-based; settings: in vivo, po; read-out: Bioavailabiility
[6] = Peak concentration of drug in rat plasma after oral dosing at 20 mg/kg. Concentration of parent compound was measured before (free) and after (total) beta-glucuronidase treatment; total 3.1 uM; type: ADME, organism-based; set-up: dose 20 mg/kg, route oral; settings: read-out: Plasma level
[7] = species on record: Rattus norvegicus; test: Percentage inhibition against antigen induced dyspnea in hyperactive inbred rat at a dose of […]; type: functional
[8] = tested on: Rattus norvegicus; test: Percentage inhibition against antigen induced dyspnea in hyperactive inbred rat at a dose of 0.05 mg/kg; type: functional
Summary of the method: as §2

[9] = tested on: Rattus norvegicus; test: Peak concentration of drug in rat plasma after oral dosing at 20 mg/kg. Concentration of parent compound was measured before (free) and after (total) beta-glucuronidase treatment; total 0.7 uM; type: functional, organism-based; set-up: dose 20 mg/kg
[10] = tested on: Rattus norvegicus; test: Percentage inhibition against antigen induced dyspnea in hyperactive inbred rat at a dose of 0.5 mg/kg; type: functional; settings: for inhibition in vivo at 0.5 mg/kg: Rattus norvegicus
Summary of the method: as §2

[11] = Measure of AUCpo/AUCiv x 100% of the parent compound before (free) and after (total) beta-glucuronidase treatment; total 72%; type: ADME, organism-based; settings: in vivo, po; read-out: Bioavailabiility
[12] = Peak concentration of drug in rat plasma after oral dosing at 20 mg/kg. Concentration of parent compound was measured before (free) and after (total) beta-glucuronidase treatment; total 2.2 uM; type: ADME, organism-based; set-up: dose 20 mg/kg, route oral; settings: read-out: Plasma level
[13] = species on record: Rattus norvegicus; test: Effective dose against antigen induced dyspnea in hyperactive inbred rat at a dose of […]; type: functional
[14] = Peak concentration of drug in rat plasma after oral dosing at 20 mg/kg. Concentration of parent compound was measured before (free) and after (total) beta-glucuronidase treatment; total 3.8 uM; type: ADME, organism-based; set-up: dose 20 mg/kg, route oral; settings: read-out: Plasma level
[15] = Measure of AUCpo/AUCiv x 100% of the parent compound before (free) and after (total) beta-glucuronidase treatment; total 76%; type: ADME, organism-based; settings: in vivo, po; read-out: Bioavailabiility
[16] = Measure of AUCpo/AUCiv x 100% of the parent compound before (free) and after (total) beta-glucuronidase treatment; total 10%; type: ADME, organism-based; settings: in vivo, po; read-out: Bioavailabiility
[17] = Peak concentration of drug in rat plasma after oral dosing at 20 mg/kg. Concentration of parent compound was measured before (free) and after (total) beta-glucuronidase treatment; total 3.0 uM; type: ADME, organism-based; set-up: dose 20 mg/kg, route oral; settings: read-out: Plasma level
[18] = molecular target: T1, Polyunsaturated fatty acid 5-lipoxygenase; test: The compound was tested for its inhibitory activity against arachidonic acid in rat 5-lipoxygenase
Summary of the method: as §1

[19] = Peak concentration of drug in rat plasma after oral dosing at 20 mg/kg. Concentration of parent compound was measured before (free) and after (total) beta-glucuronidase treatment; total 3.4 uM; type: ADME, organism-based; set-up: dose 20 mg/kg, route oral; settings: read-out: Plasma level
[20] = Measure of AUCpo/AUCiv x 100% of the parent compound before (free) and after (total) beta-glucuronidase treatment; total 4%; type: ADME, organism-based; settings: in vivo, po; read-out: Bioavailabiility

SMILES	IC50 [1] [nM]	Formation [2] [%]	IC50 [3] [nM]	also measured
CCCc1cc2c(cc1O)C(C)(C)C(CCc1ccc(S(C)(=O)=O)cc1)O2 (stereo not drawn)	176			
COc1ccc(CC2Oc3ccc(O)cc3C2C)cc1 (stereo not drawn)	107	6		
Oc1cc2c(cc1CCCOc1ccccc1)OC(CCc1ccc(Cl)cc1)C2 (stereo not drawn)	41	2.8	51	ED50 [4]: 0.07 mg/kg; bioavailability [5]: 6%; Cmax [6]: 300 nM; inhibition in vivo at […] ([7]; dose 0.15 mg/kg): 66%; inhibition in vivo at 0.05 mg/kg [8]: 56%
C=CCc1cc2c(cc1O)C(C)(C)C(CCc1ccc(OC)cc1)O2 (stereo not drawn)	47	2	52	inhibition in vivo at […] ([7]; dose 1.5 mg/kg): 50%; Plasma level [9]: 0 µM
C=CCc1cc2c(cc1O)CC(CCc1ccccc1)O2 (stereo not drawn)	10	52	17	inhibition in vivo at […] ([7]; dose 1.5 mg/kg): 50%; inhibition in vivo at 0.5 mg/kg [10]: 65%
CCCc1c(O)c(CCCOc2ccc(C3N=NN=N3)cc2)cc2c1CC(CCc1ccccc1)O2 (stereo not drawn)	107	2	45	bioavailability [11]: 12%; Cmax [12]: 1600 nM; inhibition in vivo at […] ([7]; dose 0.15 mg/kg): 61%; ED50 at […] [13]: 0.03 mg/kg; inhibition in vivo at 0.5 mg/kg [10]: 64%; inhibition in vivo at 0.05 mg/kg [8]: 52%
Oc1cc2c(cc1Cc1ccccc1)OC(CCc1ccccc1)C2 (stereo not drawn)	18	6	48	Cmax [14]: 1600 nM; bioavailability [15]: 44%; inhibition in vivo at […] ([7]; dose 0.15 mg/kg): 44%; ED50 at […] [13]: 0.3 mg/kg; inhibition in vivo at 0.5 mg/kg [10]: 53%; inhibition in vivo at 0.05 mg/kg [8]: 44%
CCCc1cc(Cl)c2c(c1O)C(C)C(Cc1ccc(OC)cc1)O2 (stereo not drawn)	235			
CCCc1cc2c(cc1O)C(C)(C)C(CCSc1ccccn1)O2 (stereo not drawn)	75		44	
Oc1cc2c(cc1CCCOc1ccccc1)OCC2	57			
Oc1cc2c(cc1CCCSc1ccncc1)OC(CCc1ccccc1)C2 (stereo not drawn)	14	6	8	bioavailability [16]: 11%; Cmax [17]: 1000 nM; inhibition in vivo at […] ([7]; dose 1.5 mg/kg): 51%
CC1(C)c2cc(O)c(CCCOc3ccccc3)cc2OC1CCc1ccccc1 (stereo not drawn)	38	6	40	inhibition in vivo at […] ([7]; dose 1.5 mg/kg): 48%
CCCc1c(O)c(CCCOc2ccccc2)cc2c1CC(CCc1ccccc1)O2 (stereo not drawn)	52	2		IC50 [18]: 127 nM
CS(=O)(=O)c1ccc(Cc2cc3c(cc2O)CC(CCc2ccccc2)O3)cc1 (stereo not drawn)	190			
Oc1cc2c(cc1CCCSc1nc3ccccc3s1)OC(CCc1ccccc1)C2 (stereo not drawn)	22	1	45	
CCCc1cc2c(cc1O)C(C)(C)C(CCc1ccc(SC)cc1)O2 (stereo not drawn)	28		92	
Oc1cc2c(cc1CCCOc1ccc(C3N=NN=N3)cc1)OC(CCc1ccccc1)C2 (stereo not drawn)	201			
CC1(C)c2cc(O)c(CCCOc3ccccc3)cc2OC1CCc1ccc(Cl)cc1 (stereo not drawn)	472			
O=C(O)c1ccc(OCCCc2cc3c(cc2O)CC(CCc2ccccc2)O3)cc1 (stereo not drawn)	356	3	44	
CCCc1cc2c(cc1O)C(C)C(Cc1ccc(OC)cc1)O2 (stereo not drawn)	18	6		IC50 [18]: 35 nM
CCCc1c(OCCCc2cc3c(cc2O)CC(CCc2ccccc2)O3)ccc(C(C)=O)c1O (stereo not drawn)	9	3	53	Inhibition ([10]; 0.5 mg/kg): 50%; inhibition in vivo at 0.5 mg/kg [10]: 50%
C=CCc1c(O)ccc2c1CC(CCc1ccccc1)O2 (stereo not drawn)	38	18	25	
C=CCc1cc2c(cc1O)C(C)(C)C(Cc1ccc(OC)cc1)O2 (stereo not drawn)	49	1	164	inhibition in vivo at […] ([7]; dose 1.5 mg/kg): 68%
Oc1ccc2c(c1)CC(CCc1ccccc1)O2 (stereo not drawn)	275	40		
COc1nc2c(SCCCc3cc4c(cc3O)CC(CCc3ccccc3)O4)cccc2cc1C(=O)O (stereo not drawn)	37	1	50	Cmax [19]: 1000 nM; bioavailability [20]: 3%; inhibition in vivo at […] ([7]; dose 0.15 mg/kg): 72%; ED50 at […] [13]: < 0.05 mg/kg; inhibition in vivo at 0.5 mg/kg [10]: 69%; inhibition in vivo at 0.05 mg/kg [8]: 55%
